Key:
[1] = target: T1, Triosephosphate isomerase (Oryctolagus cuniculus, UniProt P00939); assay: Binding affinity against rabbit muscle triose-phosphate isomerase; design: species or system Muscle tissue
Outline: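 Rabbit muscle TIM, converting G3P to DHAP, was coupled to a large excess of glycerol-3-phosphate dehydrogenase. NADH consumption was followed at 340 nm. The G3P level was estimated enzymatically with the same coupled system. The cuvette was preincubated 10 min at 25 C, and the reaction was started with G3P (0–250). Inhibitor was tested at 0–30 µM, with inhibition analysed on double-reciprocal plots against 1/[G3P].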

[2] = Binding affinity against class II fructose-bisphosphate aldolase
[3] = Inhibitory concentration against class II fructose-bisphosphate aldolase
[4] = target: T1, Triosephosphate isomerase; assay: Inhibitory concentration against rabbit muscle triose-phosphate isomerase; design: species or system Muscle tissue

T1 sequence (P00939 whole entry): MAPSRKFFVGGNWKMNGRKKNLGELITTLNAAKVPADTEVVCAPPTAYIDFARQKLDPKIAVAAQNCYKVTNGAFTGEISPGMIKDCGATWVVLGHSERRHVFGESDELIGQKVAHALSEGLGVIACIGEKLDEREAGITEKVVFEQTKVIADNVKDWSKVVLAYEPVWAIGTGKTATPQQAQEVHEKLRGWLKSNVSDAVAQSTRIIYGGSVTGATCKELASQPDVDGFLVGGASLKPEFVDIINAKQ

| Structure (SMILES) | Ki [1] [µM] | Ki [2] [µM] | IC50 [3] [µM] | IC50 [4] [µM] |
| --- | --- | --- | --- | --- |
| O=C(CCP(=O)(O)O)NO | 159 | 145 | – | – |
| NNC(=O)CCP(=O)(O)O | – | – | 3630 | 27000 |
| O=C(COP(=O)(O)O)NO [PHOSPHOGLYCOLOHYDROXAMATE] | 3 | 0.01 | – | – |
| N/C(CCP(=O)(O)O)=N\O | – | – | 3420 | 9600 |
| N/C(COP(=O)(O)O)=N/O | 4.5 | 2.3 | – | – |
| NNC(=O)COP(=O)(O)O [PHOSPHORIC ACID MONOHYDRAZINOCARBONYLMETHYL ESTER] | 111 | 0.34 | – | – |

— ChEMBL document CHEMBL1144432, “New inhibitors of rabbit muscle triose-phosphate isomerase” (Bioorg Med Chem Lett, 2005)
